Results reported in ChEMBL document CHEMBL3616436, “Synthesis, cytotoxicity and antimicrobial activity of thiourea derivatives incorporating 3-(trifluoromethyl)phenyl moiety” (Eur J Med Chem, 2015).
≈ marks a conversion by molar mass, not a printed value.

Key:
[1] = system: Staphylococcus aureus; experiment: Antimicrobial activity against hospital methicillin-resistant Staphylococcus aureus 54/05 after 18 hrs by twofold serial microdilution method; format: functional; details: 54/05, 18 h
Outline: (§1)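 Twofold serial microdilution in Mueller-Hinton broth. Compound stock was made in DMSO and diluted in sterile water. Tested range was 0.125–512 µg/mL. Final inoculum was 10^5 CFU/mL. Plates were incubated 18 h at 35 °C. MIC is the lowest concentration preventing visible growth.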

[2] = system: Staphylococcus epidermidis; experiment: Antimicrobial activity against Staphylococcus epidermidis ATCC 35984 after 18 hrs by twofold serial microdilution method; format: functional; details: ATCC 35984, 18 h
[3] = system: Poliovirus 1; experiment: Antiviral activity against Poliovirus type 1 ATCC VR-1562 infected in African green monkey Vero 76 cells assessed as reduction of virus-plaque formation after 2 days by crystal violet staining; format: functional, organism-based; details: Enterovirus C, ATCC VR-1562, Vero, 48 h
[4] = system: Staphylococcus aureus; experiment: Ratio of ciprofloxacin MIC to compound MIC for hospital methicillin-resistant Staphylococcus aureus 53/05 after 18 hrs by twofold serial microdilution method; format: functional
Outline: (§2)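 Ratio of MICs for ciprofloxacin and test agent, each from twofold serial broth microdilution in Mueller-Hinton broth following CLSI guidelines. DMSO stock was diluted in sterile water to 0.125–512 µg/mL, with a final inoculum of 10^5 CFU/mL.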

[5] = system: Vesicular stomatitis virus; experiment: Antiviral activity against Vesicular stomatitis virus ATCC VR 1540 infected in African green monkey Vero 76 cells assessed as reduction of virus-plaque formation after 2 days by crystal violet staining; format: functional, organism-based; details: ATCC VR 1540, Vero, 48 h
[6] = system: Staphylococcus aureus; experiment: Ratio of ciprofloxacin MIC to compound MIC for hospital methicillin-resistant Staphylococcus aureus 80/05 after 18 hrs by twofold serial microdilution method; format: functional; outline: as §2
[7] = Cytotoxicity against BHK cells assessed as cell viability after 48 to 96 hrs by MTT assay; format: cell-based, Mesocricetus auratus; details: hamster
[8] = system: Staphylococcus epidermidis; experiment: Ratio of ciprofloxacin MIC to compound MIC for hospital methicillin-resistant Staphylococcus epidermidis 23/04 after 18 hrs by twofold serial microdilution method; format: functional; outline: as §2
[9] = system: Human alphaherpesvirus 1; experiment: Antiviral activity against Human herpesvirus 1 KOS ATCC VR-1493 infected in African green monkey Vero 76 cells assessed as reduction of virus-plaque formation after 3 days by crystal violet staining; format: functional, organism-based; details: Human alphaherpesvirus 1, KOS ATCC VR1493, Vero, 72 h
Outline: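 Plaque reduction: Vero-76 at 2x10^5 cells/well grown to confluent monolayers, infected 2 h at 50–100 PFU/well; after removing unadsorbed virus, overlay of D-MEM, 1% inactivated FBS, 0.75% methylcellulose with or without serial compound dilutions; 3 days at 37°C, fixed and stained with crystal violet in 50% ethanol, plaques counted; EC50 by linear regression.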

[10] = system: Staphylococcus aureus; experiment: Antimicrobial activity against hospital methicillin-resistant Staphylococcus aureus 57/05 after 18 hrs by twofold serial microdilution method; format: functional; details: 57/05, 18 h; outline: as §1
[11] = system: Staphylococcus aureus; experiment: Antimicrobial activity against Staphylococcus aureus ATCC 25923 at 400 ug after 18 hrs by disc-diffusion method; format: functional; details: ATCC 25923, 18 h, read-out: IZ
Outline: (§3)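 Disc diffusion on Mueller-Hinton II agar per CLSI; 9 mm paper discs loaded with 400 µg compound from DMSO solution, dried, placed on agar; growth inhibition zone diameter read after 18 h at 35°C.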

[12] = system: Staphylococcus epidermidis; experiment: Antimicrobial activity against hospital methicillin-resistant Staphylococcus epidermidis 16/04 after 18 hrs by twofold serial microdilution method; format: functional; details: 16/04, 18 h; outline: as §1
[13] = system: Staphylococcus aureus; experiment: Antimicrobial activity against hospital methicillin-resistant Staphylococcus aureus 79/05 after 18 hrs by twofold serial microdilution method; format: functional; details: 79/05, 18 h; outline: as §1
[14] = system: Staphylococcus epidermidis; experiment: Ratio of ciprofloxacin MIC to compound MIC for hospital methicillin-resistant Staphylococcus epidermidis 62/04 after 18 hrs by twofold serial microdilution method; format: functional; outline: as §2
[15] = system: Staphylococcus aureus; experiment: Ratio of ciprofloxacin MIC to compound MIC for hospital methicillin-resistant Staphylococcus aureus 81/05 after 18 hrs by twofold serial microdilution method; format: functional; outline: as §2
[16] = system: Mycobacterium tuberculosis; experiment: Antimycobacterial activity against Mycobacterium tuberculosis H37Rv ATCC 25618; format: functional
Outline: (§4)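 Classical test-tube successive-dilution method in Youmans' modification of Proskauer and Beck liquid medium with 10% bovine serum. Inoculum came from 14-day cultures. DMSO stock was 10 mg/mL, diluted geometrically in medium. Tubes were incubated at 37 °C. Concentrations tested were 3.1, 6.2, 12.5, 25, 50 and 100 µg/ml. MIC is the minimum concentration inhibiting growth relative to compound-free tubes.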

[17] = system: Staphylococcus aureus; experiment: Antimicrobial activity against hospital methicillin-resistant Staphylococcus aureus 53/05 after 18 hrs by twofold serial microdilution method; format: functional; details: 53/05, 18 h; outline: as §1
[18] = system: Human immunodeficiency virus 1; experiment: Antiviral activity against HIV1 3B infected in human MT4 cells assessed as protection against virus-induced cytopathogenicity by MTT assay; format: functional, organism-based; details: Human immunodeficiency virus 1, 3B
[19] = system: Staphylococcus aureus; experiment: Antimicrobial activity against hospital methicillin-resistant Staphylococcus aureus 573/11 after 18 hrs by twofold serial microdilution method; format: functional; details: 573/11, 18 h; outline: as §1
[20] = Cytotoxicity against human MT4 cells; format: cell-based
[21] = system: Staphylococcus epidermidis; experiment: Ratio of ciprofloxacin MIC to compound MIC for hospital methicillin-resistant Staphylococcus epidermidis 31/04 after 18 hrs by twofold serial microdilution method; format: functional; outline: as §2
[22] = system: Staphylococcus aureus; experiment: Antimicrobial activity against Staphylococcus aureus NCTC 4163 after 18 hrs by twofold serial microdilution method; format: functional; details: NCTC 4163, 18 h
[23] = system: Staphylococcus aureus; experiment: Antimicrobial activity against Staphylococcus aureus ATCC 29213 after 18 hrs by twofold serial microdilution method; format: functional; details: ATCC 29213, 18 h
[24] = system: Enterococcus hirae; experiment: Antimicrobial activity against Enterococcus hirae ATCC 10541 at 400 ug after 18 hrs by disc-diffusion method; format: functional; details: ATCC 10541, 18 h, read-out: IZ; outline: as §3
[25] = system: Yellow fever virus; experiment: Antiviral activity against Yellow fever virus 17D infected in BHK cells assessed as protection against virus-induced cytopathogenicity after 3 to 4 days by MTT assay; format: functional, cell-based
[26] = system: Bacillus cereus; experiment: Antimicrobial activity against Bacillus cereus ATCC 11778 at 400 ug after 18 hrs by disc-diffusion method; format: functional; details: ATCC 11778, 18 h, read-out: IZ; outline: as §3
[27] = system: Micrococcus luteus; experiment: Antimicrobial activity against Micrococcus luteus ATCC 10240 at 400 ug after 18 hrs by disc-diffusion method; format: functional; details: ATCC 10240, 18 h, read-out: IZ; outline: as §3
[28] = system: Mycobacterium tuberculosis; experiment: Antimycobacterial activity against drug-sensitive Mycobacterium tuberculosis Spec. 192; format: functional; outline: as §4
[29] = system: Staphylococcus aureus; experiment: Antimicrobial activity against Staphylococcus aureus ATCC 6538 at 400 ug after 18 hrs by disc-diffusion method; format: functional; details: ATCC 6538, 18 h, read-out: IZ; outline: as §3
[30] = system: Staphylococcus epidermidis; experiment: Antimicrobial activity against Staphylococcus epidermidis ATCC 12228 at 400 ug after 18 hrs by disc-diffusion method; format: functional; details: ATCC 12228, 18 h, read-out: IZ; outline: as §3
[31] = system: Staphylococcus aureus; experiment: Antimicrobial activity against hospital methicillin-resistant Staphylococcus aureus 522/11 after 18 hrs by twofold serial microdilution method; format: functional; details: 522/11, 18 h; outline: as §1
[32] = system: Micrococcus luteus; experiment: Antimicrobial activity against Micrococcus luteus ATCC 9341 at 400 ug after 18 hrs by disc-diffusion method; format: functional; details: ATCC 9341, 18 h, read-out: IZ; outline: as §3
[33] = system: Staphylococcus aureus; experiment: Ratio of ciprofloxacin MIC to compound MIC for hospital methicillin-resistant Staphylococcus aureus 54/05 after 18 hrs by twofold serial microdilution method; format: functional; outline: as §2

FC(F)(F)c1cccc(NC(=S)NCCc2ccccc2)c1
MIC [1]: 8 µg/mL (≈ 24.7 µM) | MIC [2]: 8 µg/mL (≈ 24.7 µM) | EC50 [3]: > 46 µM | Ratio [4]: 128 | EC50 [5]: > 46 µM | Ratio [6]: 128 | CC50 [7]: 29 µM | Ratio [8]: 128 | EC50 [9]: > 46 µM | MIC [10]: 8 µg/mL (≈ 24.7 µM) | zone of inhibition at 400 µg/disc [11]: 15 mm | MIC [12]: 8 µg/mL (≈ 24.7 µM) | MIC [13]: 16 µg/mL (≈ 49.3 µM) | Ratio [14]: 128 | Ratio [15]: 128 | MIC [16]: 50 µg/mL (≈ 154 µM) | MIC [17]: 8 µg/mL (≈ 24.7 µM) | EC50 [18]: > 8.8 µM | MIC [19]: 16 µg/mL (≈ 49.3 µM) | CC50 [20]: 8.8 µM | Ratio [21]: 128 | MIC [22]: 8 µg/mL (≈ 24.7 µM) | MIC [23]: 8 µg/mL (≈ 24.7 µM) | zone of inhibition at 400 µg/disc [24]: 17 mm | EC50 [25]: > 29 µM | zone of inhibition at 400 µg/disc [26]: 16 mm | zone of inhibition at 400 µg/disc [27]: 15 mm | MIC [28]: 100 µg/mL (≈ 308 µM) | zone of inhibition at 400 µg/disc [29]: 15 mm | zone of inhibition at 400 µg/disc [30]: 14 mm | MIC [31]: 16 µg/mL (≈ 49.3 µM) | zone of inhibition at 400 µg/disc [32]: 18 mm | Ratio [33]: 128

Fc1ccc(NC(=S)Nc2cccc(C(F)(F)F)c2)cc1Cl
MIC [1]: 1 µg/mL (≈ 2.87 µM) | MIC [2]: 2 µg/mL (≈ 5.73 µM) | EC50 [3]: > 20 µM | Ratio [4]: 128 | EC50 [5]: > 20 µM | Ratio [6]: 128 | CC50 [7]: 10 µM | Ratio [8]: 128 | EC50 [9]: > 20 µM | MIC [10]: 1 µg/mL (≈ 2.87 µM) | zone of inhibition at 400 µg/disc [11]: 27 mm | MIC [12]: 1 µg/mL (≈ 2.87 µM) | MIC [13]: 1 µg/mL (≈ 2.87 µM) | Ratio [14]: 128 | Ratio [15]: 128 | MIC [16]: 50 µg/mL (≈ 143 µM) | MIC [17]: 1 µg/mL (≈ 2.87 µM) | EC50 [18]: > 8 µM | MIC [19]: 0.5 µg/mL (≈ 1.43 µM) | CC50 [20]: 8 µM | Ratio [21]: 128 | MIC [22]: 1 µg/mL (≈ 2.87 µM) | MIC [23]: 1 µg/mL (≈ 2.87 µM) | zone of inhibition at 400 µg/disc [24]: 34 mm | EC50 [25]: > 10 µM | zone of inhibition at 400 µg/disc [26]: 25 mm | zone of inhibition at 400 µg/disc [27]: 30 mm | MIC [28]: 50 µg/mL (≈ 143 µM) | zone of inhibition at 400 µg/disc [29]: 30 mm | zone of inhibition at 400 µg/disc [30]: 30 mm | MIC [31]: 0.5 µg/mL (≈ 1.43 µM) | zone of inhibition at 400 µg/disc [32]: 32 mm | Ratio [33]: 128
